Assay results: ChEMBL document CHEMBL2380270, “Radiosynthesis and first evaluation in mice of [(18)F]NS14490 for molecular imaging of α7 nicotinic acetylcholine receptors” (Bioorg Med Chem, 2013)

Legend:
[1] = system: Mus musculus; experiment: Biodistribution in CD1 mouse large intestine at 200 to 300 kBq, iv measured at 15 mins by gamma counting analysis; assay type: ADME, organism-based; details: in vivo, 0.25 h
Summary of the method: (§1)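 Female CD-1 mice, 200–300 kBq radiotracer given iv, n = 3 per time point. Animals anaesthetised for blood and urine sampling, then killed by cervical dislocation at 5, 15, 30 or 60 min p.i. Organs removed, weighed and gamma-counted; uptake expressed as % injected dose per g wet tissue.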

[2] = system: Lung; experiment: Biodistribution in CD1 mouse lung at 200 to 300 kBq, iv measured at 30 mins by gamma counting analysis; assay type: ADME, organism-based; details: in vivo, 0.5 h
Summary of the method: (§2)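 Female CD-1 mice received 200–300 kBq [18F]radiotracer intravenously. Blood and urine were sampled under anaesthesia, then mice were killed by cervical dislocation at 5, 15, 30 or 60 min p.i. (n = 3; control at 60 min n = 7). Organs were removed and weighed, activity was gamma-counted, and uptake was expressed as % injected dose per g wet tissue.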

[3] = system: Mus musculus; experiment: Biodistribution in CD1 mouse adrenal at 200 to 300 kBq, iv measured at 5 mins by gamma counting analysis; assay type: ADME, organism-based, Adrenal gland; details: in vivo; summary of the method: as §1
[4] = system: Brain; experiment: Biodistribution in CD1 mouse brain at 200 to 300 kBq, iv measured at 5 mins by gamma counting analysis; assay type: ADME, organism-based; details: in vivo; summary of the method: as §1
[5] = system: Muscle tissue; experiment: Biodistribution in CD1 mouse muscle at 200 to 300 kBq, iv measured at 15 mins by gamma counting analysis; assay type: ADME, organism-based; details: in vivo, 0.25 h; summary of the method: as §2
[6] = system: Mus musculus; experiment: Biodistribution in CD1 mouse large intestine at 200 to 300 kBq, iv measured at 60 mins by gamma counting analysis; assay type: ADME, organism-based; details: in vivo, 1 h; summary of the method: as §1
[7] = system: Zone of skin; experiment: Biodistribution in CD1 mouse skin at 200 to 300 kBq, iv measured at 15 mins by gamma counting analysis; assay type: ADME, organism-based; details: in vivo, 0.25 h; summary of the method: as §2
[8] = system: Mus musculus; experiment: Biodistribution in CD1 mouse adrenal at 200 to 300 kBq, iv measured at 15 mins by gamma counting analysis; assay type: ADME, organism-based, Adrenal gland; details: in vivo, 0.25 h; summary of the method: as §1
[9] = system: Lung; experiment: Biodistribution in CD1 mouse lung at 200 to 300 kBq, iv measured at 60 mins by gamma counting analysis; assay type: ADME, organism-based; details: in vivo, 1 h; summary of the method: as §2
[10] = system: Kidney; experiment: Biodistribution in CD1 mouse kidney at 200 to 300 kBq, iv measured at 15 mins by gamma counting analysis; assay type: ADME, organism-based; details: in vivo, 0.25 h; summary of the method: as §1
[11] = system: Brain; experiment: Biodistribution in CD1 mouse brain at 200 to 300 kBq, iv measured at 15 mins by gamma counting analysis; assay type: ADME, organism-based; details: in vivo, 0.25 h; summary of the method: as §1
[12] = system: Femur; experiment: Biodistribution in CD1 mouse femur at 200 to 300 kBq, iv measured at 60 mins by gamma counting analysis in presence of SSR180711; assay type: ADME, organism-based; details: in vivo, 1 h
Summary of the method: (§3)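 Blocking study in female CD-1 mice, n = 7 per blocker, with a matching control group. SSR180711 or NS6740 given at 10 mg kg⁻¹ ip in 0.9% saline 10 min before iv radiotracer (200–300 kBq). Organs taken at 60 min p.i., weighed and gamma-counted; uptake as % ID per g wet weight. Compared with control by two-tailed independent Student's t test.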

[13] = system: Urinary bladder; experiment: Biodistribution in CD1 mouse bladder at 200 to 300 kBq, iv measured at 5 mins by gamma counting analysis; assay type: ADME, organism-based; details: in vivo; summary of the method: as §1
[14] = system: Blood; experiment: Biodistribution in CD1 mouse blood at 200 to 300 kBq, iv measured at 60 mins by gamma counting analysis in presence of SSR180711; assay type: ADME, organism-based; details: in vivo, 1 h; summary of the method: as §3
[15] = system: Zone of skin; experiment: Biodistribution in CD1 mouse skin at 200 to 300 kBq, iv measured at 60 mins by gamma counting analysis in presence of SSR180711; assay type: ADME, organism-based; details: in vivo, 1 h
Summary of the method: (§4)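 Blocking design in female CD-1 mice, n = 7 per group. The blocker was given at 10 mg kg^-1 i.p. in 0.9% saline 10 min before i.v. 200–300 kBq [18F]radiotracer. Mice were killed at 60 min p.i. and organs weighed and gamma-counted as % ID per g wet weight. Blocked groups were compared with controls by two-tailed independent Student's t test.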

[16] = system: Mus musculus; experiment: Biodistribution in CD1 mouse thymus at 200 to 300 kBq, iv measured at 30 mins by gamma counting analysis; assay type: ADME, organism-based; details: in vivo, 0.5 h; summary of the method: as §2
[17] = system: Pancreas; experiment: Biodistribution in CD1 mouse pancreas at 200 to 300 kBq, iv measured at 30 mins by gamma counting analysis; assay type: ADME, organism-based; details: in vivo, 0.5 h; summary of the method: as §2
[18] = system: Zone of skin; experiment: Biodistribution in CD1 mouse skin at 200 to 300 kBq, iv measured at 5 mins by gamma counting analysis; assay type: ADME, organism-based; details: in vivo; summary of the method: as §2
[19] = system: Blood; experiment: Biodistribution in CD1 mouse blood at 200 to 300 kBq, iv measured at 15 mins by gamma counting analysis; assay type: ADME, organism-based; details: in vivo, 0.25 h; summary of the method: as §1
[20] = system: Femur; experiment: Biodistribution in CD1 mouse femur at 200 to 300 kBq, iv measured at 60 mins by gamma counting analysis; assay type: ADME, organism-based; details: in vivo, 1 h; summary of the method: as §1
[21] = system: Brain; experiment: Biodistribution in CD1 mouse brain at 200 to 300 kBq, iv measured at 60 mins by gamma counting analysis; assay type: ADME, organism-based; details: in vivo, 1 h; summary of the method: as §1
[22] = system: Mus musculus; experiment: Biodistribution in CD1 mouse thymus at 200 to 300 kBq, iv measured at 5 mins by gamma counting analysis; assay type: ADME, organism-based; details: in vivo
Summary of the method: (§5)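 Female CD-1 mice given 200–300 kBq tracer intravenously. Animals anaesthetised for blood and urine sampling, then killed by cervical dislocation at 5, 15, 30 or 60 min (n = 3 per time; n = 7 at 60 min). Organs removed and weighed, activity gamma-counted, expressed as % injected dose per g wet weight. Blocking arm: 10 mg/kg i.p. in 0.9% saline, 10 min before tracer; two-tailed unpaired t test versus control.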

[23] = system: Mus musculus; experiment: Biodistribution in CD1 mouse thymus at 200 to 300 kBq, iv measured at 60 mins by gamma counting analysis in presence of SSR180711; assay type: ADME, organism-based; details: in vivo, 1 h; summary of the method: as §5
[24] = system: Urinary bladder; experiment: Biodistribution in CD1 mouse bladder at 200 to 300 kBq, iv measured at 60 mins by gamma counting analysis in presence of SSR180711; assay type: ADME, organism-based; details: in vivo, 1 h; summary of the method: as §3
[25] = system: Stomach; experiment: Biodistribution in CD1 mouse stomach at 200 to 300 kBq, iv measured at 60 mins by gamma counting analysis in presence of SSR180711; assay type: ADME, organism-based; details: in vivo, 1 h; summary of the method: as §4
[26] = system: Spleen; experiment: Biodistribution in CD1 mouse spleen at 200 to 300 kBq, iv measured at 30 mins by gamma counting analysis; assay type: ADME, organism-based; details: in vivo, 0.5 h; summary of the method: as §2
[27] = system: Mus musculus; experiment: Biodistribution in CD1 mouse large intestine at 200 to 300 kBq, iv measured at 60 mins by gamma counting analysis in presence of SSR180711; assay type: ADME, organism-based; details: in vivo, 1 h; summary of the method: as §3
[28] = system: Zone of skin; experiment: Biodistribution in CD1 mouse skin at 200 to 300 kBq, iv measured at 30 mins by gamma counting analysis; assay type: ADME, organism-based; details: in vivo, 0.5 h; summary of the method: as §2
[29] = system: Femur; experiment: Biodistribution in CD1 mouse femur at 200 to 300 kBq, iv measured at 5 mins by gamma counting analysis; assay type: ADME, organism-based; details: in vivo; summary of the method: as §1
[30] = system: Femur; experiment: Biodistribution in CD1 mouse femur at 200 to 300 kBq, iv measured at 15 mins by gamma counting analysis; assay type: ADME, organism-based; details: in vivo, 0.25 h; summary of the method: as §1
[31] = system: Pancreas; experiment: Biodistribution in CD1 mouse pancreas at 200 to 300 kBq, iv measured at 60 mins by gamma counting analysis; assay type: ADME, organism-based; details: in vivo, 1 h; summary of the method: as §2
[32] = system: Kidney; experiment: Biodistribution in CD1 mouse kidney at 200 to 300 kBq, iv measured at 60 mins by gamma counting analysis in presence of SSR180711; assay type: ADME, organism-based; details: in vivo, 1 h; summary of the method: as §3

SMILES: O=C(Oc1ccc(Br)cc1)N1CCN2CCC1CC2 [SSR180711]
- Drug uptake [1]: 2.65 % ID/g
- Drug uptake [2]: 6.78 % ID/g
- Drug uptake [3]: 5.78 % ID/g
- Drug uptake [4]: 0.16 % ID/g
- Drug uptake [5]: 1.88 % ID/g
- Drug uptake [6]: 5.02 % ID/g
- Drug uptake [7]: 1.4 % ID/g
- Drug uptake [8]: 5.65 % ID/g
- Drug uptake [9]: 4.88 % ID/g
- Drug uptake [10]: 10.6 % ID/g
- Drug uptake [11]: 0.24 % ID/g
- Drug uptake [12]: 1.43 % ID/g
- Drug uptake [13]: 1.27 % ID/g
- Drug uptake [14]: 0.78 % ID/g
- Drug uptake [15]: 2.04 % ID/g
- Drug uptake [16]: 2.6 % ID/g
- Drug uptake [17]: 4.2 % ID/g
- Drug uptake [18]: 0.81 % ID/g
- Drug uptake [19]: 1.25 % ID/g
- Drug uptake [20]: 2.09 % ID/g
- Drug uptake [21]: 0.18 % ID/g
- Drug uptake [22]: 1.95 % ID/g
- Drug uptake [23]: 2.47 % ID/g
- Drug uptake [24]: 1.47 % ID/g
- Drug uptake [25]: 7.76 % ID/g
- Drug uptake [26]: 7.5 % ID/g
- Drug uptake [27]: 5.46 % ID/g
- Drug uptake [28]: 1.23 % ID/g
- Drug uptake [29]: 1.45 % ID/g
- Drug uptake [30]: 2.15 % ID/g
- Drug uptake [31]: 3.12 % ID/g
- Drug uptake [32]: 10.5 % ID/g
